In ChEMBL document CHEMBL1250525, “Structure-activity relationships in 1,4-benzodioxan-related compounds. 10. Novel α1-adrenoreceptor antagonists related to openphendioxan: synthesis, biological evaluation, and α1d computational study” (Bioorg Med Chem, 2010):

Tests used:
[1] = biological target: T1, Alpha-1A adrenergic receptor (Rattus norvegicus) (UniProt P43140); test: Antagonist activity at adrenergic alpha1A receptor in Wistar rat vas deference assessed as inhibition of (-)-noradrenaline-indcuced contraction; type: functional
T1 sequence (whole entry): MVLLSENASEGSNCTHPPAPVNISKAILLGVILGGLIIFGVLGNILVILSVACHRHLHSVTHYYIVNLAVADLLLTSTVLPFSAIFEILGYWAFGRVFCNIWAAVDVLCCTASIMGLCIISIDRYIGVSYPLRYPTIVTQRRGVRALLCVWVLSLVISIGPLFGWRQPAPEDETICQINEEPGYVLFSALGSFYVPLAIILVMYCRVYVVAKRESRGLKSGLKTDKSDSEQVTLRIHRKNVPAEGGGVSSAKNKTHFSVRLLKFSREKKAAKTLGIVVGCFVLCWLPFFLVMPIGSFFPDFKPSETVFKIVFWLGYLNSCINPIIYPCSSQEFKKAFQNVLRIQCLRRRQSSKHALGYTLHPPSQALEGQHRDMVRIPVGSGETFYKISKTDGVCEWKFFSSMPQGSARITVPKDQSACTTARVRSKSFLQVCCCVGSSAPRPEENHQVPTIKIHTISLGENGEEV
In short: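 Tissue in Tyrode with 0.1 µM cocaine, equilibrated 60 min with washes every 15 min, primed twice with 10 µM noradrenaline. A noradrenaline curve gave the basal response. Antagonist 30 min, then 30 min washing, then a new agonist curve.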

[2] = biological target: T2, Alpha-1B adrenergic receptor (Rattus norvegicus) (UniProt P15823); test: Antagonist activity at adrenergic Alpha-1B receptor in Wistar rat spleen assessed as inhibition of […]-indcuced contraction; type: functional, tissue-based
T2 sequence (whole entry): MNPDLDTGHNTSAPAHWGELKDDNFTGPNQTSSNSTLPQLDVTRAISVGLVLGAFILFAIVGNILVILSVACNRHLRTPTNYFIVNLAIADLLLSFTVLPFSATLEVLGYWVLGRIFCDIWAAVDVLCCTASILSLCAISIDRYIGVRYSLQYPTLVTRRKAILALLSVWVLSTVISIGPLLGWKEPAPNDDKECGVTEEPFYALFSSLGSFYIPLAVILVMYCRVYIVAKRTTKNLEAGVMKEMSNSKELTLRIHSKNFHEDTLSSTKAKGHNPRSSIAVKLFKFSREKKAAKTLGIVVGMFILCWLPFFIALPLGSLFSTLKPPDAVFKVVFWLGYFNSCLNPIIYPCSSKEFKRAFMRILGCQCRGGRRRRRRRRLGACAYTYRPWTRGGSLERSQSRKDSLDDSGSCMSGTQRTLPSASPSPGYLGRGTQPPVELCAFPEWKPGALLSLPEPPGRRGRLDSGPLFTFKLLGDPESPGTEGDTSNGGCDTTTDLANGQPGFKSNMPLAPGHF

[3] = biological target: T3, Alpha-1D adrenergic receptor (Rattus norvegicus) (UniProt P23944); test: Antagonist activity at adrenergic Alpha-1D receptor in Wistar rat thoracic aorta assessed as inhibition of (-)-noradrenaline-indcuced contraction; type: functional, tissue-based
T3 sequence (whole entry): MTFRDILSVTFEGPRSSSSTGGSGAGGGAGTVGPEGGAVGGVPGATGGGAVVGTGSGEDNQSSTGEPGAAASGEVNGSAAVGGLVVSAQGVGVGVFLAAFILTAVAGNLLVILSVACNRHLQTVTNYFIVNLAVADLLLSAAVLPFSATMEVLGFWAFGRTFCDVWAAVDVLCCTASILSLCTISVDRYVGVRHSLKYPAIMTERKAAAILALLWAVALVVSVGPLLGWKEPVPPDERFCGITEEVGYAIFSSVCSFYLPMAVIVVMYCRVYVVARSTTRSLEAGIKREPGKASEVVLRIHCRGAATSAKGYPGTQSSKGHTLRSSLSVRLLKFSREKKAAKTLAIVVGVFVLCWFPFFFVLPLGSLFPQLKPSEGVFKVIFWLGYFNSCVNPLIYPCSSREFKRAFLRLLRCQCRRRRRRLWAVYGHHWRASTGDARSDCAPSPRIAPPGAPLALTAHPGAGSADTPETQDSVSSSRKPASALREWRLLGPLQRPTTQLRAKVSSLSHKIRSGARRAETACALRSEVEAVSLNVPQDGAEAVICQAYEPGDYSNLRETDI

[4] = biological target: T4, Alpha-1A adrenergic receptor (Homo sapiens, UniProt P35348); test: Displacement of [3H]prazosin from human adrenergic alpha1A expressed in CHO cells; type: cell-based
T4 sequence (P35348 whole entry): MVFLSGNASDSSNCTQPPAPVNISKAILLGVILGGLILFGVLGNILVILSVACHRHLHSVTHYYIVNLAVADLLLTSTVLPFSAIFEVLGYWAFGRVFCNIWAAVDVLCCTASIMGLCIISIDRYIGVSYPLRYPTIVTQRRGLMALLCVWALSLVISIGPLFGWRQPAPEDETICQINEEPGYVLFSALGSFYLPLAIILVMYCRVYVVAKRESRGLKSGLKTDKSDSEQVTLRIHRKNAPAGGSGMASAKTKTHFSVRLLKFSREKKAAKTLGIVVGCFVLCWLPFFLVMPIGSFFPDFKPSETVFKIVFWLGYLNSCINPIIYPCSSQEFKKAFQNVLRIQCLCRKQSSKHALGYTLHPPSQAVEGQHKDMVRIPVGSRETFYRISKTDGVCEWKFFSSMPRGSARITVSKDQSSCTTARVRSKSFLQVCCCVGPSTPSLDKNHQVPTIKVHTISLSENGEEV
In short: (§1)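 Membranes (30 µg protein) from CHO cells stably expressing each cloned human α1 subtype, labelled with [3H]prazosin. Nonspecific binding with 10 µM phentolamine. Stopped with ice-cold Tris–HCl and filtration on 0.2% polyethyleneimine-treated glass-fibre filters. Ki from IC50 by Cheng–Prusoff, nonlinear fitting. Mean ± SE of 2–3 experiments in triplicate.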

[5] = biological target: T5, Alpha-1D adrenergic receptor (Homo sapiens, UniProt P25100); test: Displacement of [3H]prazosin from human adrenergic Alpha-1D expressed in CHO cells; type: cell-based; in short: as §1
T5 sequence (P25100 whole entry): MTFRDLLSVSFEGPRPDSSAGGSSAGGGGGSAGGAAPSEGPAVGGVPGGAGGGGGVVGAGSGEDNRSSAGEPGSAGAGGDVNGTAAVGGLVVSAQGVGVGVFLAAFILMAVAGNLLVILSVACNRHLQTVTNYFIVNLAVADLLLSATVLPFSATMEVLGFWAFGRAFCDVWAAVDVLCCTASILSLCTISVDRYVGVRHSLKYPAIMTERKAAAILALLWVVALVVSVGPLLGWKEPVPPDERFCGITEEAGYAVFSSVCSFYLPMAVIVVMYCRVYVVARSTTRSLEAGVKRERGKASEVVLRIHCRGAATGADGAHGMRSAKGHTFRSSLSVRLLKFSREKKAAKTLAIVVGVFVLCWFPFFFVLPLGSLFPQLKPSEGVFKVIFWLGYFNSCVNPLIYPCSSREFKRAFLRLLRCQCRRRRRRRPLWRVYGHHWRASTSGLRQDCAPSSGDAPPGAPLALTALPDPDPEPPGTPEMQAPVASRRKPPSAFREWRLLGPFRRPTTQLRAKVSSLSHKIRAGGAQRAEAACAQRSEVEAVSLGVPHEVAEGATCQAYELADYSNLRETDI

[6] = biological target: T6, 5-hydroxytryptamine receptor 1A (Homo sapiens, UniProt P08908); test: Displacement of [3H]8-OH-DPAT from human adrenergic 5HT1A expressed in human HeLa cells; type: cell-based
T6 sequence (P08908 whole entry): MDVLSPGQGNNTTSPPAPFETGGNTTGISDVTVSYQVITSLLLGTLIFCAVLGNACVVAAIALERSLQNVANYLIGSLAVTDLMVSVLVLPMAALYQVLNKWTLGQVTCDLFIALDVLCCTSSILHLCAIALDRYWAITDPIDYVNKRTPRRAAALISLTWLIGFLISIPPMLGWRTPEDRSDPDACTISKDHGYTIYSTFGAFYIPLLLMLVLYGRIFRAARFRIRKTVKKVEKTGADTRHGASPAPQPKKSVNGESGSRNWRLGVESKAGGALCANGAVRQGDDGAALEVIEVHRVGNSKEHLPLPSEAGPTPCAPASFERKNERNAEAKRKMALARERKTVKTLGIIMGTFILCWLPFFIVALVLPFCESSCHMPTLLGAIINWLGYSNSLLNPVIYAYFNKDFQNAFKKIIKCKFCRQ
In short: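 HeLa cells stably carrying human 5-HT1A clone G-21, grown in DMEM with 10% FCS. Membranes in 50 mM Tris–HCl pH 7.4, 2.5 mM MgCl2, 10 µM pargyline, with 0.7–1.4 nM [3H]8-OH-DPAT for 30 min at 30 °C. Nonspecific binding with 10 µM 5-HT. Filtration stop. Ki by Cheng–Prusoff. Mean ± SE of 2–3 experiments in triplicate.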

[7] = biological target: T7, Alpha-1B adrenergic receptor (Homo sapiens, UniProt P35368); test: Displacement of [3H]prazosin from human adrenergic Alpha-1B expressed in CHO cells; type: cell-based; in short: as §1
T7 sequence (P35368 whole entry): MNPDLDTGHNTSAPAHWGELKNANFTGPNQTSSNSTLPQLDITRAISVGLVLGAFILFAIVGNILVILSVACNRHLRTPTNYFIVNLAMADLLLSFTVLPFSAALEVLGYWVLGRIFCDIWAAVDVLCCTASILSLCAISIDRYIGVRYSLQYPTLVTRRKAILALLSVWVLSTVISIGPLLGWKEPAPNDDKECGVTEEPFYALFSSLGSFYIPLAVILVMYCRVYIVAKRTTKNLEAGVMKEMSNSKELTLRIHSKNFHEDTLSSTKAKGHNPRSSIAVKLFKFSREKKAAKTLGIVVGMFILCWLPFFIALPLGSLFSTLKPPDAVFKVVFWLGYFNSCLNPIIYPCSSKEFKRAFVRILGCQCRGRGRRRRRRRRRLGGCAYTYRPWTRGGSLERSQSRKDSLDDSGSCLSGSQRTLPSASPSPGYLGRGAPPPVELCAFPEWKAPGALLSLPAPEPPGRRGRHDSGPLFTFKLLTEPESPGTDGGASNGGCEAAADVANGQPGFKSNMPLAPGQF

pKb [1]	pKb [2]	pKb [3]	Ki [4] [nM]	Ki [5] [nM]	Ki [6] [nM]	Ki [7] [nM]	SMILES
8.39	8.3	9.37					COc1cccc(OC)c1OCCNCCOc1ccccc1OCc1ccccc1
8.74	8.57	9.47	3.16	0.178	15.8	0.501	COc1cccc(OC)c1SCCNCCOc1ccccc1OCc1ccccc1
8.41	8.19	8.92	1.12	0.513	15.8	5.01	COc1cccc([N+](=O)[O-])c1OCCNCCOc1ccccc1OCc1ccccc1
7.8	7.34	8.12	9.77	1.2	2.51	6.92	COc1cccc(OC)c1CCCNCCOc1ccccc1OCc1ccccc1
9.51	8.16	8.8					COc1cccc(OC)c1OCCNCC1COc2ccccc2O1 (configuration not stated)
7.33	7.78	7.59	7.94	14.1	15.8	100	Cc1cccc(C)c1OCCNCCOc1ccccc1OCc1ccccc1
6.57	7.75	8.02	6.31	7.08	31.6	79.4	Clc1cccc(Cl)c1OCCNCCOc1ccccc1OCc1ccccc1
7.65	7.74	7.32	10	17.8	7.94	100	c1ccc(COc2ccccc2OCCNCCOc2ccccc2)cc1
7.44	7.02	7.44	5.01	15.1	12.6	100	Oc1cccc(O)c1OCCNCCOc1ccccc1OCc1ccccc1
8.16	7.84	8.74	2.51	0.741	31.6	7.94	COc1cccc(Cl)c1OCCNCCOc1ccccc1OCc1ccccc1
7.92	8.57	8.03	3.16	0.389	31.6	0.794	CCOc1cccc(OCC)c1OCCNCCOc1ccccc1OCc1ccccc1
8.35	7.91	8.36	2.51	0.912	3.98	5.01	COc1cccc(C)c1OCCNCCOc1ccccc1OCc1ccccc1
7.95	7.65	7.49	20	2.75	3.16	15.8	COc1cccc(OC)c1[S+]([O-])CCNCCOc1ccccc1OCc1ccccc1 (configuration not stated)
8.03	7.94	8.35	2	3.72	5.01	12.6	CCOc1ccccc1OCCNCCOc1ccccc1OCc1ccccc1
7.95	7.89	8.08	3.16	3.98	2.51	20	COc1ccccc1OCCNCCOc1ccccc1OCc1ccccc1
